Experiments:
Format in all cases: functional
MOLT-4 = test: Cytotoxicity against human MOLT4 cells
Procedure, shortened: (§1)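 Tested in a 60-cell-line human tumor panel screen; the read-out is growth inhibition, reported as GI50 for each cell line.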

SK-MEL-5 = test: Cytotoxicity against human SK-MEL-5 cells; details: read-out: pLC50 (the source's name) (converted); procedure, shortened: as §1
PC-3 = test: Cytotoxicity against human PC3 cells; procedure, shortened: as §1
HCT-116 = test: Cytotoxicity against human HCT116 cells; procedure, shortened: as §1
[1] = Cytotoxicity against human HCT15 cells; procedure, shortened: as §1
NCI-H460 = test: Cytotoxicity against human NCI-H460 cells; procedure, shortened: as §1
COLO 205 = test: Cytotoxicity against human COLO205 cells; procedure, shortened: as §1
[2] = Cytotoxicity against human OVCAR3 cells; procedure, shortened: as §1
ACHN = test: Cytotoxicity against human ACHN cells; procedure, shortened: as §1
[3] = Cytotoxicity against human UACC62 cells; details: UACC-62, read-out: pLC50 (the source's name) (converted)
Procedure, shortened: (§2)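 Cell line run as part of the 60-cell-line screening panel; growth inhibition was reported as a GI50 for each line.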

SK-MEL-2 = test: Cytotoxicity against human SK-MEL-2 cells; procedure, shortened: as §1
[4] = Cytotoxicity against human UO31 cells; procedure, shortened: as §2
CCRF-CEM = test: Cytotoxicity against human CCRF-CEM cells
HT-29 = test: Cytotoxicity against human HT-29 cells; procedure, shortened: as §1
MDA-MB-468 = test: Cytotoxicity against human MDA-MB-468 cells; procedure, shortened: as §1
[5] = Cytotoxicity against human NCI-ADR-RES cells; procedure, shortened: as §1
SK-OV-3 = test: Cytotoxicity against human SKOV3 cells; procedure, shortened: as §1
[6] = Cytotoxicity against human OVCAR4 cells; procedure, shortened: as §1
RXF 393 = test: Cytotoxicity against human RXF393 cells; procedure, shortened: as §1
M14 = test: Cytotoxicity against human M14 cells; procedure, shortened: as §1
NCI-H226 = test: Cytotoxicity against human NCI-H226 cells; procedure, shortened: as §1
NCI-H23 = test: Cytotoxicity against human NCI-H23 cells; procedure, shortened: as §1
[7] = Cytotoxicity against human EKVX cells; procedure, shortened: as §1
SN12C = test: Cytotoxicity against human SN12C cells; procedure, shortened: as §1
HL-60(TB) = test: Cytotoxicity against human HL-60(TB) cells
Procedure, shortened: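 Tested within the NCI 60-cell-line screen, with GI50 as the read-out. Values are the average of two independent experiments. The lowest concentration tested was 10 nM.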

MDA-MB-435 = test: Cytotoxicity against human MDA-MB-435 cells; procedure, shortened: as §1
LOX IMVI = test: Cytotoxicity against human LOXIMVI cells; procedure, shortened: as §1
MDA-MB-231 = test: Cytotoxicity against human MDA-MB-231 cells; procedure, shortened: as §1
IGROV-1 = test: Cytotoxicity against human IGROV1 cells; procedure, shortened: as §1
CAKI-1 = test: Cytotoxicity against human Caki1 cells; procedure, shortened: as §1
SF-295 = test: Cytotoxicity against human SF295 cells; procedure, shortened: as §1
A498 = test: Cytotoxicity against human A498 cells; procedure, shortened: as §1
NCI-H322M = test: Cytotoxicity against human NCI-H322M cells; procedure, shortened: as §1
T47D = test: Cytotoxicity against human T47D cells; procedure, shortened: as §2
[8] = Cytotoxicity against human UACC257 cells; procedure, shortened: as §2
A549 = test: Cytotoxicity against human A549 cells; procedure, shortened: as §1
SNB-75 = test: Cytotoxicity against human SNB75 cells; procedure, shortened: as §2
786-0 = test: Cytotoxicity against human 786-0 cells; procedure, shortened: as §1
BT-549 = test: Cytotoxicity against human BT549 cells; procedure, shortened: as §1
K562 = test: Cytotoxicity against human K562 cells; procedure, shortened: as §1
U-251 = test: Cytotoxicity against human U251 cells; procedure, shortened: as §2
MCF7 = test: Cytotoxicity against human MCF7 cells; procedure, shortened: as §1
SF-539 = test: Cytotoxicity against human SF539 cells; procedure, shortened: as §1
[9] = read-out: pLC50 (the source's name) (converted)

With `COc1cc(/C=C/c2cc(O)c3c(c2)C[C@@H]2C(C)(C)[C@H](O)CC[C@@]2(C)O3)cc2c1ccn2C` the GI50 (MOLT-4) was 0.0389 µM, the CC50 (MOLT-4; [9]) was 89.1 µM and the TGI (MOLT-4; read-out: pTGI (converted)) was 14.8 µM. The CC50 (SK-MEL-5) was 12 µM, the GI50 (PC-3) was 0.741 µM and the LC50 (PC-3) was 89.1 µM. It also gave a TGI (PC-3; read-out: pTGI (converted)) of 38 µM, a GI50 (HCT-116) of 0.407 µM and a CC50 (HCT-116; [9]) of 35.5 µM. For the same molecule, the TGI (HCT-116; read-out: pTGI (converted)) was 13.5 µM, the GI50 ([1]; HCT-15) was 2.95 µM and the CC50 ([1]; HCT-15, read-out: pLC50 (the source's name) (converted)) was 33.9 µM. The TGI ([1]; HCT-15, read-out: pTGI (converted)) was 6.76 µM, the GI50 (NCI-H460) was 0.309 µM and the CC50 (NCI-H460; [9]) was 89.1 µM. For the same molecule, the TGI (NCI-H460; read-out: pTGI (converted)) was 23.4 µM, the GI50 (COLO 205) was 5.62 µM and the CC50 (COLO 205; [9]) was 42.7 µM. For the same molecule, the TGI (COLO 205; read-out: pTGI (converted)) was 17.8 µM, the GI50 ([2]; OVCAR-3) was 10.2 µM and the CC50 ([2]; OVCAR-3, read-out: pLC50 (the source's name) (converted)) was 53.7 µM. It also gave a TGI ([2]; OVCAR-3, read-out: pTGI (converted)) of 24 µM, a GI50 (ACHN) of 1.23 µM and an LC50 (concentration killing 50% of cells) (ACHN) of 50.1 µM. The TGI (ACHN; read-out: pTGI (converted)) was 17.8 µM, the CC50 [3] was 21.4 µM and the GI50 (SK-MEL-2) was 2.29 µM. It also gave a CC50 (SK-MEL-2; [9]) of 43.7 µM, a TGI (SK-MEL-2; read-out: pTGI (converted)) of 17 µM and a GI50 ([4]; UO-31) of 0.0813 µM. The LC50 ([4]; UO-31) was 32.4 µM, the TGI ([4]; UO-31, read-out: pTGI (converted)) was 2.95 µM and the GI50 (CCRF-CEM) was 0.0537 µM. It also gave a CC50 (CCRF-CEM; [9]) of 89.1 µM, a TGI (CCRF-CEM; read-out: pTGI (converted)) of 12.3 µM and a GI50 (HT-29) of 6.03 µM. It also gave a CC50 (HT-29; [9]) of 41.7 µM, a TGI (HT-29; read-out: pTGI (converted)) of 15.1 µM and a GI50 (MDA-MB-468) of 0.871 µM. It also gave an LC50 (MDA-MB-468) of 46.8 µM, a TGI (MDA-MB-468; read-out: pTGI (converted)) of 15.1 µM and a GI50 [5] of 9.55 µM. It also gave a CC50 [5, 9] of 89.1 µM, a TGI ([5]; read-out: pTGI (converted)) of 46.8 µM and an LC50 (SK-OV-3) of 89.1 µM. The TGI (SK-OV-3; read-out: pTGI (converted)) was 35.5 µM, the GI50 ([6]; OVCAR-4) was 8.51 µM and the CC50 ([6]; OVCAR-4, read-out: pLC50 (the source's name) (converted)) was 56.2 µM. It also gave a TGI ([6]; OVCAR-4, read-out: pTGI (converted)) of 24 µM, a GI50 (RXF 393) of 0.00891 µM and an LC50 (RXF 393) of 27.5 µM. It also gave a TGI (RXF 393; read-out: pTGI (converted)) of 1.58 µM, a GI50 (M14) of 0.759 µM and a CC50 (M14; [9]) of 7.08 µM. The TGI (M14; read-out: pTGI (converted)) was 1.26 µM, the GI50 (NCI-H226) was 16.2 µM and the CC50 (NCI-H226; [9]) was 89.1 µM. For the same molecule, the TGI (NCI-H226; read-out: pTGI (converted)) was 60.3 µM, the GI50 (NCI-H23) was 1.38 µM and the CC50 (NCI-H23; [9]) was 44.7 µM. The TGI (NCI-H23; read-out: pTGI (converted)) was 15.5 µM, the GI50 [7] was 4.07 µM and the CC50 [7, 9] was 64.6 µM. The TGI ([7]; read-out: pTGI (converted)) was 22.9 µM, the GI50 (SN12C) was 10.5 µM and the LC50 (SN12C) was 52.5 µM. For the same molecule, the TGI (SN12C; read-out: pTGI (converted)) was 23.4 µM, the GI50 (HL-60(TB)) was 0.0447 µM and the CC50 (HL-60(TB); [9]) was 89.1 µM. It also gave a TGI (HL-60(TB); read-out: pTGI (converted)) of 16.6 µM, a GI50 (MDA-MB-435) of 0.389 µM and a CC50 (MDA-MB-435; [9]) of 61.7 µM. For the same molecule, the TGI (MDA-MB-435; read-out: pTGI (converted)) was 9.12 µM, the GI50 (LOX IMVI) was 0.123 µM and the CC50 (LOX IMVI; [9]) was 26.9 µM. For the same molecule, the TGI (LOX IMVI; read-out: pTGI (converted)) was 4.57 µM, the GI50 (MDA-MB-231) was 3.89 µM and the LC50 (MDA-MB-231) was 51.3 µM. The TGI (MDA-MB-231; read-out: pTGI (converted)) was 19.1 µM, the GI50 (IGROV-1) was 10.7 µM and the CC50 (IGROV-1; [9]) was 89.1 µM. It also gave a TGI (IGROV-1; read-out: pTGI (converted)) of 25.7 µM, a GI50 (CAKI-1) of 0.479 µM and an LC50 (CAKI-1) of 89.1 µM. The TGI (CAKI-1; read-out: pTGI (converted)) was 9.12 µM, the GI50 (SF-295; read-out: GI50) was < 0.012 µM and the GI50 (SF-295; read-out: pGI50 (converted)) was 0.0209 µM. For the same molecule, the CC50 (SF-295; [9]) was 1.95 µM, the TGI (SF-295; read-out: pTGI (converted)) was 0.0437 µM and the GI50 (A498) was 0.0437 µM. The CC50 (A498; [9]) was 53.7 µM, the TGI (A498; read-out: pTGI (converted)) was 9.33 µM and the GI50 (NCI-H322M) was 13.2 µM. The CC50 (NCI-H322M; [9]) was 60.3 µM, the TGI (NCI-H322M; read-out: pTGI (converted)) was 28.2 µM and the GI50 (T47D) was 7.41 µM. For the same molecule, the CC50 (T47D; [9]) was 63.1 µM, the TGI (T47D; read-out: pTGI (converted)) was 23.4 µM and the GI50 ([8]; UACC-257) was 0.0389 µM. It also gave a CC50 ([8]; UACC-257, read-out: pLC50 (the source's name) (converted)) of 64.6 µM, a TGI ([8]; UACC-257, read-out: pTGI (converted)) of 25.1 µM and a GI50 (A549) of 9.55 µM. For the same molecule, the CC50 (A549; [9]) was 58.9 µM, the TGI (A549; read-out: pTGI (converted)) was 23.4 µM and the GI50 (SNB-75) was 0.0525 µM. It also gave a CC50 (SNB-75; [9]) of 35.5 µM, a TGI (SNB-75; read-out: pTGI (converted)) of 5.37 µM and a GI50 (786-0) of 0.0275 µM. The LC50 (concentration killing 50% of cells) (786-0) was 7.94 µM, the TGI (786-0; read-out: pTGI (converted)) was 1.7 µM and the GI50 (BT-549) was 0.138 µM. The CC50 (BT-549; [9]) was 52.5 µM, the TGI (BT-549; read-out: pTGI (converted)) was 20.4 µM and the GI50 (K562) was 0.0813 µM. For the same molecule, the CC50 (K562; [9]) was 89.1 µM, the TGI (K562; read-out: pTGI (converted)) was 6.31 µM and the GI50 (U-251) was 0.141 µM. It also gave a CC50 (U-251; [9]) of 43.7 µM, a TGI (U-251; read-out: pTGI (converted)) of 15.5 µM and a GI50 (MCF7) of 0.661 µM. It also gave an LC50 (MCF7) of 50.1 µM, a TGI (MCF7; read-out: pTGI (converted)) of 12.3 µM and a GI50 (SF-539) of 1.62 µM. It also gave a CC50 (SF-539; [9]) of 45.7 µM and a TGI (SF-539; read-out: pTGI (converted)) of 13.2 µM.
